Measured values: ChEMBL document CHEMBL3526115, “Differences in the pharmacokinetics of 4-amino-3-chlorophenyl hydrogen sulfate, a metabolite of resatorvid, in rats and dogs” (Drug Metab Dispos, 2012)

Tests used:
Plasma = test: Plasma concentration in Beagle dog at 0.5 mg/kg, iv administered as bolus dose by HPLC based liquid scintillation counting analysis; type: ADME, organism-based, Canis lupus familiaris; design: dose 0.5 mg/kg, route intravenous; conditions: in vivo
[1] = Total body clearance in Crj:CD(SD)IGS rat at 0.125 mg/hr, iv administered as continuous infusion by HPLC based liquid scintillation counting analysis; type: ADME, organism-based; conditions: in vivo
Procedure, shortened: (§1)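 Rats received a continuous iv infusion of [14C]M-III at 0.125 mg/rat/h, with probenecid co-infused at 16, 31 or 62 mg/h/kg or vehicle alone, for 5 h. Arterial plasma was sampled during infusion. CLtot = infusion rate / steady-state plasma M-III (120–180 min). Unbound fraction was measured by ultrafiltration of 5-h plasma (10,000 MWCO, 1500g, 37°C, 10 min). CLint = CLtot / unbound ratio.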

Canis familiaris = test: Unbound renal clearance in Beagle dog at 0.5 mg/kg, iv administered as bolus dose measured from 0 to 168 hrs by HPLC-based liquid scintillation counting analysis; type: ADME, organism-based, Canis lupus familiaris, Kidney; design: dose 0.5 mg/kg, route intravenous; conditions: in vivo
Procedure, shortened: (§2)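 After a 0.5 mg/kg iv bolus of [14C]M-III, urine was collected 0–24 h (rat) or 0–168 h (dog) and injected directly onto HPLC with fraction collection and scintillation counting. M-III in urine was derived from the urinary 14C excretion ratio and the [14C]M-III composition. CLrenal = urinary M-III amount / AUC0–24 h (rat) or AUC0–168 h (dog). Unbound CLrenal = CLrenal / free fraction.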

[2] = In vivo plasma protein binding in Crj:CD(SD)IGS rat at 0.125 mg/hr, iv administered as continuous infusion by ultrafiltration method in presence of 16 mg/hr/kg probenecid; type: ADME, organism-based; conditions: with probenecid 16 mg/hr/kg, read-out: PPB (converted); procedure, shortened: as §1
[3] = Renal clearance in Crj:CD(SD)IGS rat at 0.5 mg/kg, iv administered as bolus dose measured from 0 to 24 hrs by HPLC-based liquid scintillation counting analysis; type: ADME, organism-based, Kidney; design: dose 0.5 mg/kg, route intravenous; conditions: in vivo; procedure, shortened: as §2
[4] = In vitro plasma protein binding in rat at 50 ug/ml by ultrafiltration method; type: ADME, cell-free; conditions: read-out: PPB (converted)
Procedure, shortened: (§3)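 [14C]M-III in saline was added to rat or dog plasma at final 0.5, 5 and 50 µg/ml. Plasma was ultrafiltered by centrifugation at 1500g and 37°C for 10 min, and 14C was measured in plasma and filtrate. Mean ± S.D., n = 3.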

Rattus norvegicus [5] = test: Intrinsic total body clearance in Crj:CD(SD)IGS rat at 0.125 mg/hr, iv administered as continuous infusion by HPLC based liquid scintillation counting analysis; type: ADME, organism-based; conditions: in vivo; procedure, shortened: as §1
[6] = In vivo plasma protein binding in Crj:CD(SD)IGS rat at 0.125 mg/hr, iv administered as continuous infusion by ultrafiltration method; type: ADME, organism-based; conditions: read-out: PPB (converted); procedure, shortened: as §1
[7] = Drug excretion in Beagle dog feces assessed as excretion ratio of [14C] at 0.5 mg/kg, iv administered as bolus dose measured from 0 to 168 hrs by HPLC-based liquid scintillation counting analysis; type: ADME, organism-based, Canis lupus familiaris; design: dose 0.5 mg/kg, route intravenous; conditions: in vivo
Procedure, shortened: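 Male rats in metabolic cages with urine/feces separator, or beagle dogs, after a 0.5 mg/kg iv bolus of [14C]M-III in saline. Radioactivity in urine and feces collected 0–24 h (rats) or 0–168 h (dogs) was counted and expressed as percent of dose. Mean ± S.D., n = 3.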

[8] = Drug recovery in Crj:CD(SD)IGS rat urine at 0.5 mg/kg, iv administered as bolus dose measured from 0 to 24 hrs by HPLC analysis; type: ADME, organism-based; design: dose 0.5 mg/kg, route intravenous; conditions: read-out: Drug recovery; procedure, shortened: as §2
[9] = In vivo plasma protein binding in Crj:CD(SD)IGS rat at 0.125 mg/hr, iv administered as continuous infusion by ultrafiltration method in presence of 62 mg/hr/kg probenecid; type: ADME, organism-based; conditions: with probenecid 62 mg/hr/kg, read-out: PPB (converted); procedure, shortened: as §1
[10] = In vitro plasma protein binding in rat at 0.5 ug/ml by ultrafiltration method; type: ADME, cell-free; conditions: read-out: PPB (converted); procedure, shortened: as §3
Rattus norvegicus [11] = test: Intrinsic total body clearance in Crj:CD(SD)IGS rat at 0.125 mg/hr, iv administered as continuous infusion by HPLC based liquid scintillation counting analysis in presence of 62 mg/hr/kg probenecid; type: ADME, organism-based; conditions: in vivo; procedure, shortened: as §1
[12] = Renal clearance in Beagle dog at 0.5 mg/kg, iv administered as bolus dose measured from 0 to 168 hrs by HPLC-based liquid scintillation counting analysis; type: ADME, organism-based, Canis lupus familiaris, Kidney; design: dose 0.5 mg/kg, route intravenous; conditions: in vivo; procedure, shortened: as §2
[13] = AUC infinity in Beagle dog at 0.5 mg/kg, iv administered as bolus dose by HPLC-based liquid scintillation counting analysis; type: ADME, organism-based, Canis lupus familiaris; design: time infinity, dose 0.5 mg/kg, route intravenous; conditions: plasma
Procedure, shortened: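 Male beagles (7.4–10.0 kg) got a single IV injection of [14C]M-III in saline (2.5 mg/ml), 0.5 mg–1.0 MBq/kg. Cephalic-vein blood was taken from 5 min to 168 h and spun for heparinized plasma. Plasma was deproteinized with acetonitrile, run on reverse-phase HPLC and collected as 1-min fractions counted by LSC. AUCinf = AUClast + Clast/kel; n = 3.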

[14] = Unbound fraction in Crj:CD(SD)IGS rat plasma at 0.125 mg/hr, iv administered as continuous infusion by ultrafiltration method in presence of 62 mg/hr/kg probenecid; type: ADME, organism-based; conditions: with probenecid 62 mg/hr/kg (co-administered); procedure, shortened: as §1
[15] = In vitro plasma protein binding in dog at 0.5 ug/ml by ultrafiltration method; type: ADME, cell-free, Canis lupus familiaris; conditions: read-out: PPB (converted); procedure, shortened: as §3
[16] = Ratio of drug level in kidney medulla to plasma in Beagle dog at 0.5 mg/kg, iv administered as bolus dose by HPLC-based liquid scintillation counting analysis; type: ADME, organism-based, Canis lupus familiaris; design: dose 0.5 mg/kg, route intravenous
Procedure, shortened: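 Rats received [14C]M-III in saline by continuous jugular-vein infusion for 4 h (0.5 mg/rat/h per methods; 0.25 mg/h in legend), then aortic blood and kidneys were collected. Dogs received a 0.5 mg/kg iv bolus, with blood and kidneys (cortex and medulla separated) collected at 24 h. 14C was measured in tissue homogenates and plasma as a tissue/plasma ratio. Rat n = 3, dog n = 2.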

[17] = Total body clearance in Crj:CD(SD)IGS rat at 0.125 mg/hr, iv administered as continuous infusion by HPLC based liquid scintillation counting analysis in presence of 31 mg/hr/kg probenecid; type: ADME, organism-based; conditions: in vivo, with probenecid 31 mg/hr/kg; procedure, shortened: as §1
[18] = Plasma concentration in Crj:CD(SD)IGS rat at 0.125 mg/hr, iv administered as continuous infusion measured after 3 hrs by HPLC based liquid scintillation counting analysis in presence of probenecid; type: ADME, organism-based; conditions: with probenecid (dose not stated)
Procedure, shortened: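 Rats were continuously infused iv with [14C]M-III at 0.125 mg/rat/h, plus probenecid (4.7, 9.4, 18.6 mg/rat/h) or vehicle. Femoral-artery blood was taken at 0.5, 1, 2, 3 and 4 h, with terminal aortic blood at 5 h. Plasma radioactivity was measured, with probenecid quantified by HPLC-UV at 240 nm against spiked-plasma calibration from 0.1 to 100 µg/ml.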

[19] = Total body clearance in Crj:CD(SD)IGS rat at 0.125 mg/hr, iv administered as continuous infusion by HPLC based liquid scintillation counting analysis in presence of 16 mg/hr/kg probenecid; type: ADME, organism-based; conditions: in vivo, with probenecid 16 mg/hr/kg; procedure, shortened: as §1
[20] = Unbound fraction in Crj:CD(SD)IGS rat plasma at 0.125 mg/hr, iv administered as continuous infusion by ultrafiltration method in presence of 16 mg/hr/kg probenecid; type: ADME, organism-based; conditions: with probenecid 16 mg/hr/kg; procedure, shortened: as §1

Cp (Plasma): 2500 ng/mL
clearance [1]: 11.4 mL/min/kg
CL free (Canis familiaris): 0.0585 mL/min/kg
fraction unbound [2]: 0.078
CL renal [3]: 9.47 mL/min/kg
fraction unbound at 50 ug/ml [4]: 0.102
clearance (Rattus norvegicus [5]): 130 mL/min/kg
fraction unbound [6]: 0.088
Drug excretion [7]: 7.7%
dose excreted [8]: 76.9%
fraction unbound [9]: 0.184
fraction unbound at 0.5 ug/ml [10]: 0.075
CL (Rattus norvegicus [11]): 9.38 mL/min/kg
CL renal [12]: 0.00468 mL/min/kg
AUC(0-inf) [13]: 596 µg·h/mL
fraction unbound [14]: 0.184
fraction unbound at 0.5 ug/ml [15]: 0.098
Kp [16]: 0.2
clearance [17]: 2.35 mL/min/kg
concentration at 3 h [18]: 3600 ng/mL
clearance [19]: 4.45 mL/min/kg
fraction unbound [20]: 0.078
Structure (SMILES): N[14c]1[14cH][14cH][14c](OS(=O)(=O)O)[14cH][14c]1Cl
